The values below come from ChEMBL document CHEMBL4765449, “Synthesis, biological evaluation and toxicity of novel tetrandrine analogues” (Eur J Med Chem, 2020).

What is called IC50 is the point on the concentration scale where inhibition reaches its midpoint.

For series [1], the system named is CEM. Description: Inhibition of P-gp in vincristine-resistant human CEM cells at 0.1 to 1 uM using calcein-AM as substrate preincubated for 30 mins followed by compound washout and subsequent substrate addition measured after 60 mins by flow cytometric analysis. Format: cell-based. Particulars: dose 0.1-1 µM.
Series [2] deals with CCRF-CEM. Description: Effect on MCL1 expression in vincristine-resistant human CEM cells at 5 uM measured after 24 hrs by Western blot analysis. It counts as functional, cell-based. In a few lines: (§1)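 VCR-R CEM cells, 2 × 10^6 per well, seeded 4 h before 5 μM compound or DMSO for 24 h; RIPA lysis, SDS-PAGE, PVDF blotting, chemiluminescence. Probed for p-Akt (Ser473), total Akt, PARP, Bcl-xL, Mcl-1; stain-free total protein as loading control.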
For orientation: Immunoblotting shows a protein as a band on a membrane.

The test system of series [3] is CCRF-CEM. Description: Effect on Bcl-XL expression in vincristine-resistant human CEM cells at 5 uM measured after 24 hrs by Western blot analysis. It counts as functional, cell-based. In a few lines: as §1
For series [4], the system named is HepaRG. In words: Cytotoxicity against human HepaRG cells assessed as reduction in cell viability at 20 uM measured after 24 hrs by Celltiter-blue cell viability assay. It counts as cell-based. In a few lines: (§2)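 Differentiated HepaRG cells (Maintenance/Metabolism medium) exposed 24 h to 10 or 20 μM compound; viability by CellTiter-Blue, normalized to vehicle control. Means ± SEM of three independent experiments.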
Background: Resazurin is reduced to fluorescent resorufin, in cell work by metabolically active cells.

The test system of series [5] is HepaRG. In words: Cytotoxicity against human HepaRG cells overexpressing EGFP-CYP3A4 assessed as reduction in cell viability at 10 uM measured after 24 hrs by propidium iodide staining based flow cytometry. Format: ADME. The essentials:
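HepaRG cells, differentiated, transiently transfected with pcDNA3-CYP3A4-EGFP or empty vector 16 h before stimulation; 10 μM compound for 24 h. Propidium iodide (5 μg/mL in PBS) staining, flow cytometry without FSC/SSC gating; specific cell death = % dead (treated) − % dead (control). Three independent experiments.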
(In flow cytometry, cells or beads pass a laser one at a time.)

The test system of series [6] is HepaRG. In words: Cytotoxicity against human HepaRG cells assessed as reduction in cell viability at 10 uM measured after 24 hrs by Celltiter-blue cell viability assay. It counts as cell-based. The essentials:
as §2

The test system of series [7] is CEM. In words: Effect on AKT phosphorylation at Ser473 residue in vincristine-resistant human CEM cells at 5 uM measured after 24 hrs by Western blot analysis. Format: cell-based. The essentials:
as §1

Series [8] can be described thus: Cytotoxicity against human PBMC assessed as reduction in cell viability at 1 to 10 uM measured after 48 hrs by propidium iodide staining based flow cytometry.
Series [9] deals with HepG2. In words: Induction of mitochondrial membrane disruption in human HepG2 cells at 5 uM measured after 24 hrs by JC-1 dye based flow cytometric analysis. Format: functional, cell-based. The essentials:
(§3)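 Cells (HepG2 adhered overnight; VCR-R CEM seeded 4 h before) treated with DMSO or 5 μM for 24 h; JC-1 (1 μg/mL) 1 h before harvest, PBS wash, flow cytometry; green shift read as loss of ΔΨm. CCCP (100 μM, 1 h) positive control; elacridar (5 μM) present for CEM staining.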

The subject of a further series is HUVEC. In words: Cytotoxicity against HUVEC assessed as reduction in cell viability at 1 to 10 uM measured after 24 hrs by Celltiter-blue cell viability assay. It counts as cell-based. Particulars: human, dose 1-10 µM. In a few lines: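 HUVECs seeded, adhered overnight, exposed 24 h to 1, 5 and 10 μM; CellTiter-Blue viability normalized to vehicle control; three independent experiments.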

For series [10], the system named is CEM. In words: Inhibition of P-gp in vincristine-resistant human CEM cells assessed as potentiation of vincristine-induced apoptosis 1 uM measured after 48 hrs by propidium iodide staining based flow cytometry. Format: cell-based. In a few lines:
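VCR-R CEM, 0.125 × 10^6 per well, rested 4 h, then incubated 48 h with increasing vincristine with or without 1 μM compound; apoptosis by propidium iodide staining and flow cytometry. Three independent experiments.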

The subject of series [11] is HepG2. In words: Cytotoxicity against human HepG2 cells overexpressing EGFP-CYP3A4 assessed as reduction in cell viability at 15 uM measured after 24 hrs by propidium iodide staining based flow cytometry. It counts as functional. In a few lines:
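HepG2 stably transfected (G418 0.5 mg/mL, four weeks; plasmid confirmed by PCR) with pcDNA3-CYP3A4-EGFP or empty vector, 0.1 × 10^6 per well, adhered overnight; 15 μM compound 24 h. Propidium iodide staining and flow cytometry; specific cell death relative to control. Three independent experiments.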

The subject of series [12] is CCRF-CEM. Description: Induction of mitochondrial membrane disruption in vincristine-resistant human CEM cells at 5 uM measured after 24 hrs by JC-1 dye based flow cytometric analysis. Format: functional, cell-based. In a few lines:
as §3

Series [13] relates to HepG2. Description: Induction of apoptosis in human HepG2 cells assessed as increase in PARP cleavage at 5 uM measured after 24 hrs by Western blot analysis. Format: functional, cell-based. The essentials:
(§4)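 HepG2, 0.5 × 10^6 per well, adhered overnight, then DMSO or 5 μM compound; RIPA lysates immunoblotted by SDS-PAGE/PVDF with chemiluminescent detection.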

In series [14] the test system is CCRF-CEM. Description: Effect on P-gp expression in vincristine-resistant human CEM cells at 1 uM measured after 1.5 hrs by immunostaining based flow cytometry. It counts as functional, cell-based. The essentials: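 VCR-R CEM, 2 × 10^4 cells, 1 μM compound 1.5 h at 37 °C; washed in ice-cold 1% BSA/PBS, stained 30 min at 4 °C in dark with FITC anti-human P-gp, isotype control for background; flow cytometry, gMFI normalized to DMSO. Three independent experiments.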

Series [15] relates to CCRF-CEM. In words: Induction of apoptosis in vincristine-resistant human CEM cells assessed as increase in PARP cleavage at 5 uM measured after 24 hrs by Western blot analysis. Format: functional, cell-based. In a few lines:
as §1

In series [16] the test system is HepG2. In words: Inhibition of AKT phosphorylation at Ser473 residue in human HepG2 cells at 5 uM measured after 24 hrs by Western blot analysis. Format: cell-based. The essentials:
as §4

In series [17] the test system is CCRF-CEM. Description: Antiproliferative activity against vincristine-resistant human CEM cells assessed as reduction in cell viability measured after 48 hrs by Celltiter-blue cell viability assay. Format: functional, cell-based. The essentials: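 VCR-R CEM cells (RPMI 1640, 10% FCS), 0.02 × 10^6 per well, rested 4 h (metabolic activity at this point taken as zero value), then exposed to compounds for 48 h; CellTiter-Blue added 2 h before end, fluorescence at 590 nm. IC50 by nonlinear regression; single-concentration proliferation read at 10 μM.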

Series [18] concerns HepG2. In words: Induction of apoptosis in human HepG2 cells assessed as reduction in Mcl-1 expression at 5 uM measured after 24 hrs by Western blot analysis. It counts as functional, cell-based. In a few lines: as §4
The subject of series [19] is HepG2. Description: Induction of apoptosis in human HepG2 cells assessed as reduction in Bcl-xl expression at 5 uM measured after 24 hrs by Western blot analysis. It counts as functional, cell-based. The essentials: as §4

Calls of active or inactive are those of the source. No cut-off for these calls is given here.

`COc1ccc2cc1Oc1ccc(cc1)C[C@H]1c3cc(c(OC)cc3CCN1C)Oc1c(OC)c(OC)cc3c1[C@H](C2)N(C)CC3` [FANCHININ]: the inhibition result in the series with CEM [1] and in the series on CEM [10] was “Active” each time. The outcome in the series on CCRF-CEM [2], with CCRF-CEM [3], with CEM [7], in the series with HepG2 [9], in the series on CCRF-CEM [12] and in the series on HepG2 [13] was inactive. Further, the outcome in the series with CCRF-CEM [14] was inactive. For the same compound, the Activity entry (with HepaRG [4]; with HepaRG [5]; in the series with HepaRG [6]; in series [8]; with HUVEC) was “Toxic” each time. The outcome in the series with HepG2 [11] was Active.
With `COc1cc2c3cc1Oc1c(OC)c(OC)cc4c1C(Cc1ccc(OC(F)(F)F)c(c1)Oc1ccc(cc1)CC3N(C)CC2)N(C)CC4` (racemic; form 2), the inhibition entry in the series with CEM [1], in the series with HepG2 [16] and with CEM [10] was “Active” in each case. Moreover, the result with CCRF-CEM [2], in the series on CCRF-CEM [3], with CEM [7], in the series with HepG2 [9], with HepG2 [13] and with CCRF-CEM [14] was inactive. The outcome in the series with CCRF-CEM [15], in the series with HepG2 [11] and in the series with CCRF-CEM [12] was Active.
Turning to `COc1cc2c3cc1Oc1c(OC)c(OC)cc4c1C(Cc1ccc(OC(F)(F)F)c(c1)Oc1ccc(cc1)CC3N(C)CC2)N(C)CC4` (racemic; form 1), the Activity entry (in the series on HepaRG [4]; in the series on HepaRG [6]; in series [8]; in the series on HUVEC) was “Toxic” in each case.
Regarding `COc1cc2c3cc1Oc1c(OC)c(OC)cc4c1C(Cc1ccc(Cl)c(c1)Oc1ccc(cc1)CC3N(C)CC2)N(C)CC4` (mixture of isomers), the Activity entry with HepaRG [4] and in the series on HepaRG [6] was “Toxic” throughout. The IC50 in the series with CCRF-CEM [17] turned out to be 4.8 µM.
With `COc1cc2c3cc1Oc1c(OC)c(OC)cc4c1C(Cc1cc(cs1)Oc1ccc(cc1)CC3N(C)CC2)N(C)CC4` (racemic; form 1), the inhibition entry in the series on CEM [1], in the series with HepG2 [16] and in the series on CEM [10] was “Active” throughout. The result with CCRF-CEM [2], with CCRF-CEM [3], in the series with CEM [7], in the series on HepG2 [9], in the series on HepG2 [13] and in the series on CCRF-CEM [14] was inactive. Also, the result in the series on HepG2 [18], with HepG2 [19], in the series on HepG2 [11] and with CCRF-CEM [12] was Active.
